The subject of assay [1] is hNTS2. To be noted: cited from earlier work.
The target in assay [2] is hNTS1. To be noted: read-out: Ki toward hNTS1; cited from earlier work.
Assay [3] relates to NTS1. Conditions: cited from earlier work.
Assay [4] has as its target NTS2 (Homo sapiens, UniProt O95665). In words: Calcium imaging assay. Format: cell-based. The method in brief: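 HT-29 cells grown overnight on glass slides (5 × 10^5 cells, 37 °C, 5% CO2), loaded 30 min in the dark with 100 μM fluo-8 AM, 0.4% pluronic acid and 2.5 mM probenecid in RPMI. Perfused with bicarbonate-glucose buffer (95% O2/5% CO2, pH 7.4, room temperature), washed 10 min. Test compound 10–11 to 10–5 M by rapid perfusion; levocabastine as positive control. Ex 490/Em 514 nm; ΔF/F (%) vs baseline, normalized to levocabastine stimulation; twice in duplicate, 20 cells analysed.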

Sequence of NTS2 (O95665 whole entry, the tested form may be a part): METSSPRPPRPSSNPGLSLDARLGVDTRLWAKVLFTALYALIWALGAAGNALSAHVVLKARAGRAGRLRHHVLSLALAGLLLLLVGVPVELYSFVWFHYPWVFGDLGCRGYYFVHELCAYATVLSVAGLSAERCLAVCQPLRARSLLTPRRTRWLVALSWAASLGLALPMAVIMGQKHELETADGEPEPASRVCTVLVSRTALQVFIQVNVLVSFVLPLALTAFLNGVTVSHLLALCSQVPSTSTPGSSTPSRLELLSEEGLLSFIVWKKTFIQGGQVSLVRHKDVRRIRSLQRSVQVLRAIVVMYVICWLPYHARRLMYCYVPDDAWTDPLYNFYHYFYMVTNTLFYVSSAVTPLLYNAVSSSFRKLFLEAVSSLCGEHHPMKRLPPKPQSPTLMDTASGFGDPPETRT

Take “H-Lys-Lys-Pro-(D)Trp-Ile-TMSAla-OH [JMV 5504]”: the “selectivity index hNTS1/hNTS2” value in assay [1] is recorded as 423. The Ki in assay [1] (read-out: Ki toward hNTS2) is 8.5 nM; in assay [2] it was 3600 nM. Moreover, the hypothermic effect entry in assay [3] is listed as “no hypothermic effect”.

As to `C[C@@H]1CN([C@H]2CC[C@](C#N)(c3ccc(F)cc3)CC2)CC[C@]1(C(=O)O)c1ccccc1` [levocabastine], the EC50 in assay [4] came out at 118 nM.

For orientation: Ki means a measure of affinity in units of concentration, obtained from inhibition or displacement. In general, EC50 refers to the concentration at which the effect is half-maximal.

Values taken from article PMC9948202 (ACS Omega, 2023).
